We go through 26 compounds from ChEMBL document CHEMBL3259559, “Design, synthesis and preliminary evaluation of α-sulfonyl γ-(glycinyl-amino)proline peptidomimetics as matrix metalloproteinase inhibitors” (Bioorg Med Chem, 2014).

Experiment [1] deals with T1, 72 kDa type IV collagenase (Homo sapiens, UniProt P08253). As to the kind of experiment: Inhibition of MMP2 (unknown origin) using succinylated gelatin as substrate preincubated for 10 mins before substrate addition measured after 30 mins by spectrophotometry. A digest of the protocol:
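Purified MMP-2 (gelatinase A) and inhibitor in 50 mmol/L sodium borate pH 8.5, preincubated 10 min at 37 °C. Succinylated gelatin then added for 30 min at 37 °C, followed by 0.03% TNBS for 20 min; OD read at 450 nm. IC₅₀ as mean with SD of three experiments.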

Another experiment addresses T2, Aminopeptidase N (Sus scrofa, UniProt P15145).
T2 sequence (P15145 whole entry): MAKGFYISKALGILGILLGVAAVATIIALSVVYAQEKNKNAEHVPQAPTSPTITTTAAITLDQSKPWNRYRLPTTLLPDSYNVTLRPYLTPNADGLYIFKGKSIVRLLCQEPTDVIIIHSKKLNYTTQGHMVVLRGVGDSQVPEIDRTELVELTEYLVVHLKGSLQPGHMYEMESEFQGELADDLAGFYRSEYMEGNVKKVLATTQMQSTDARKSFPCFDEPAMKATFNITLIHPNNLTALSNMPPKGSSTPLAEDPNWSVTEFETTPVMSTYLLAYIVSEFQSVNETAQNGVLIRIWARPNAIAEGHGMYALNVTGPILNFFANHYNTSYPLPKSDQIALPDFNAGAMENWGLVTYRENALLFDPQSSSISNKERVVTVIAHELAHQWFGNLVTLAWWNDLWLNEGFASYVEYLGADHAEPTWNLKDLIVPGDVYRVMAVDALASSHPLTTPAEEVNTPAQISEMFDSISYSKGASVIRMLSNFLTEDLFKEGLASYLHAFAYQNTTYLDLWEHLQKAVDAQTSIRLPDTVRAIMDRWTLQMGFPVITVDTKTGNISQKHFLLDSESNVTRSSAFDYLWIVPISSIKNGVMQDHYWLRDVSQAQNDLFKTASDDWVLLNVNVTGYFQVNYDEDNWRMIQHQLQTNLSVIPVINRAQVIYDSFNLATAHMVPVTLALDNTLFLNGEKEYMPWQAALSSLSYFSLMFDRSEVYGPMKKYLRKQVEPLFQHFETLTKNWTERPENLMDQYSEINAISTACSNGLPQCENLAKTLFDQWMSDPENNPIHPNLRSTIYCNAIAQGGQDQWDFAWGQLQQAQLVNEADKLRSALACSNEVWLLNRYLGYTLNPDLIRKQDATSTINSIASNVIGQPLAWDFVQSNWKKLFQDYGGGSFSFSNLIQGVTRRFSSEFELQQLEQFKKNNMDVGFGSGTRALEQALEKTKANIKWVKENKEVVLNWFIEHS
As to the kind of experiment: Inhibition of pig kidney microsomal APN using L-Leu-p-nitroanilide as substrate preincubated for 5 mins before substrate addition measured after 30 mins by spectrophotometry.

Another experiment has as its target Histone deacetylase. The experiment can be described thus: Inhibition of HDAC in human HeLa nuclear extract using Boc-Lys (acetyl)-AMC as fluorogenic substrate after 30 mins by spectrophotometry. Format: protein assay.
Experiment [2] has as its target T1, 72 kDa type IV collagenase. The experiment can be described thus: Inhibition of MMP2 in human SKOV3 cell suspension using succinylated gelatin as substrate preincubated for 10 mins before substrate addition measured after 30 mins by spectrophotometry. Details: species or system SK-OV-3. In a few lines: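 Enzyme source was SKOV-3 cells suspended in PBS, 1 × 10⁵/well, incubated with inhibitor in 50 mmol/L sodium borate pH 8.5 for 10 min at 37 °C. Succinylated gelatin added for 30 min at 37 °C, then 0.03% TNBS for 20 min; absorbance at 450 nm. IC₅₀ as mean with SD of three experiments.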

In another experiment the test system is HL-60. As to the kind of experiment: Antiproliferative activity against human HL60 cells after 48 hrs by MTT assay. Format: functional, cell-based. The settings on record: HL-60, 48 h. In a few lines:
(§1)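 Cells kept in RPMI1640 with 10% FBS at 37 °C, 5% CO₂; seeded 10,000/well, grown 4 h, then exposed to graded compound concentrations for 48 h. 0.5% MTT added for 4 h, formazan dissolved in DMSO 15 min. IC₅₀ as mean with SD of triplicate experiments.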
(In general: Tetrazolium assays rely on reduction of a dye to a coloured formazan, in cell work by metabolically active cells.)

Another experiment concerns A549. As to the kind of experiment: Antiproliferative activity against human A549 cells after 48 hrs by MTT assay. The settings on record: A549, 48 h. It counts as functional, cell-based. A digest of the protocol: as §1
In a further experiment the test system is SK-OV-3. As to the kind of experiment: Antiproliferative activity against human SKOV3 cells after 48 hrs by MTT assay. It counts as functional, cell-based. The settings on record: SK-OV-3, 48 h. A digest of the protocol:
as §1

T1 sequence (P08253 whole entry): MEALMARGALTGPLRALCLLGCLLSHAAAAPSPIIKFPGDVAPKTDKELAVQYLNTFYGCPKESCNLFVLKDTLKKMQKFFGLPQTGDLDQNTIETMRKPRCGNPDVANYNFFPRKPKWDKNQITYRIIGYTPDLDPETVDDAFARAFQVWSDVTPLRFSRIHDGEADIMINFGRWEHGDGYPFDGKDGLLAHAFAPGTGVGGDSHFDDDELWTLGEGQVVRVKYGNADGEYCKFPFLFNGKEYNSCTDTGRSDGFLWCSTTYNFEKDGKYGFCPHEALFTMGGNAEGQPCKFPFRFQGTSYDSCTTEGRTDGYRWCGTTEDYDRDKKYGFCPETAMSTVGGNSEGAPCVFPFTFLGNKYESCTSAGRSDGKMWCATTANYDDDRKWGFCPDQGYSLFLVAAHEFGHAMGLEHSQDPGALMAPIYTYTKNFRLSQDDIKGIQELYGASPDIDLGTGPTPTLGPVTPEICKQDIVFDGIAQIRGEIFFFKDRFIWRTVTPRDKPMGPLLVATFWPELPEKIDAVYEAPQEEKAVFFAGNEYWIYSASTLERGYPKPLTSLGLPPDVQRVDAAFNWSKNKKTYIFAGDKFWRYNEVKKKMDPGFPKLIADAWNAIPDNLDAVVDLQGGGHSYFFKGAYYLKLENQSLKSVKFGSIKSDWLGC

As to `C[C@H](N)C(=O)NCC(=O)N[C@H]1C[C@@H](C(=O)NO)N(S(=O)(=O)c2ccccc2)C1.Cl`, the IC50 in experiment [1] was 7.43 µM; on Aminopeptidase N it was more than 100 µM; against Histone deacetylase it was more than 100 µM.

`CC(C)[C@H](N)C(=O)NCC(=O)N[C@H]1C[C@@H](C(=O)NO)N(S(=O)(=O)c2ccccc2)C1.Cl`: the IC50 in experiment [1] is 5.76 µM; against Aminopeptidase N it was more than 100 µM; at Histone deacetylase, more than 100 µM.

For the compound `CC(C)C[C@H](N)C(=O)NCC(=O)N[C@H]1C[C@@H](C(=O)NO)N(S(=O)(=O)c2ccccc2)C1.Cl`, the IC50 in experiment [1] was 1.52 µM; against Aminopeptidase N, 82.3 µM; on Histone deacetylase, more than 100 µM.

As for `CC[C@H](C)[C@H](N)C(=O)NCC(=O)N[C@H]1C[C@@H](C(=O)NO)N(S(=O)(=O)c2ccccc2)C1.Cl`, the IC50 was 5.21 µM in experiment [1], more than 100 µM against Aminopeptidase N and more than 100 µM against Histone deacetylase.

For the compound `Cl.N[C@@H](Cc1ccccc1)C(=O)NCC(=O)N[C@H]1C[C@@H](C(=O)NO)N(S(=O)(=O)c2ccccc2)C1`, the IC50 was 2.07 µM in experiment [1], 94.5 µM on Aminopeptidase N and more than 100 µM at Histone deacetylase.

As for `CSCC[C@H](N)C(=O)NCC(=O)N[C@H]1C[C@@H](C(=O)NO)N(S(=O)(=O)c2ccccc2)C1.Cl`, the IC50 in experiment [1] is 2.32 µM; on Aminopeptidase N it was more than 100 µM; at Histone deacetylase, more than 100 µM.

As to `Cc1ccc(S(=O)(=O)N2C[C@@H](NC(=O)CNC(=O)[C@H](C)N)C[C@H]2C(=O)NO)cc1.Cl`, the results for the IC50 (in experiment [1]; against Aminopeptidase N; on Histone deacetylase) were 4.36 µM, more than 100 µM and more than 100 µM, respectively.

`Cc1ccc(S(=O)(=O)N2C[C@@H](NC(=O)CNC(=O)[C@@H](N)C(C)C)C[C@H]2C(=O)NO)cc1.Cl`: the IC50 in experiment [1] is 2.95 µM; against Aminopeptidase N, 96.2 µM; on Histone deacetylase, more than 100 µM.

Regarding `Cc1ccc(S(=O)(=O)N2C[C@@H](NC(=O)CNC(=O)[C@@H](N)CC(C)C)C[C@H]2C(=O)NO)cc1.Cl`, the IC50 in experiment [2] was 38.3 µM; in experiment [1], 0.87 µM; at Aminopeptidase N it was 75.8 µM; at Histone deacetylase, more than 100 µM.

With `CC[C@H](C)[C@H](N)C(=O)NCC(=O)N[C@H]1C[C@@H](C(=O)NO)N(S(=O)(=O)c2ccc(C)cc2)C1.Cl`, the IC50 is 2.05 µM in experiment [1], 92.6 µM at Aminopeptidase N and more than 100 µM at Histone deacetylase.

As to `Cc1ccc(S(=O)(=O)N2C[C@@H](NC(=O)CNC(=O)[C@@H](N)Cc3ccccc3)C[C@H]2C(=O)NO)cc1.Cl`, the figures for the IC50 (in experiment [1]; against Aminopeptidase N; against Histone deacetylase) were 0.98 µM, 88 µM and more than 100 µM, respectively.

With `CSCC[C@H](N)C(=O)NCC(=O)N[C@H]1C[C@@H](C(=O)NO)N(S(=O)(=O)c2ccc(C)cc2)C1.Cl`, the values for the IC50 (in experiment [1]; on Aminopeptidase N; against Histone deacetylase) were 1.03 µM, more than 100 µM and more than 100 µM, respectively.

For `COc1ccc(S(=O)(=O)N2C[C@@H](NC(=O)CNC(=O)[C@H](C)N)C[C@H]2C(=O)NO)cc1.Cl`, the IC50 in experiment [1] was 4.19 µM; against Aminopeptidase N, more than 100 µM; at Histone deacetylase it was more than 100 µM.

For `COc1ccc(S(=O)(=O)N2C[C@@H](NC(=O)CNC(=O)[C@@H](N)C(C)C)C[C@H]2C(=O)NO)cc1.Cl`, the IC50 in experiment [1] is 2.71 µM; on Aminopeptidase N, 90.8 µM; at Histone deacetylase, more than 100 µM.

For the compound `COc1ccc(S(=O)(=O)N2C[C@@H](NC(=O)CNC(=O)[C@@H](N)CC(C)C)C[C@H]2C(=O)NO)cc1.Cl`, the IC50 in experiment [2] is 29.7 µM; in experiment [1], 0.52 µM; at Aminopeptidase N, 83.6 µM; against Histone deacetylase, more than 100 µM.

For `CC[C@H](C)[C@H](N)C(=O)NCC(=O)N[C@H]1C[C@@H](C(=O)NO)N(S(=O)(=O)c2ccc(OC)cc2)C1.Cl`, the IC50 is 1.94 µM in experiment [1], 89.9 µM at Aminopeptidase N and more than 100 µM against Histone deacetylase.

For `COc1ccc(S(=O)(=O)N2C[C@@H](NC(=O)CNC(=O)[C@@H](N)Cc3ccccc3)C[C@H]2C(=O)NO)cc1.Cl`, the IC50 in experiment [2] was 31.5 µM; in experiment [1] it was 0.72 µM; at Aminopeptidase N, 93.8 µM; on Histone deacetylase, more than 100 µM.

As for `COc1ccc(S(=O)(=O)N2C[C@@H](NC(=O)CNC(=O)[C@@H](N)CCSC)C[C@H]2C(=O)NO)cc1.Cl`, the IC50 in experiment [2] is 35.9 µM; in experiment [1] it was 0.76 µM; against Aminopeptidase N it was more than 100 µM; on Histone deacetylase it was more than 100 µM.

On to `C[C@H](N)C(=O)NCC(=O)N[C@H]1C[C@@H](C(=O)NO)N(S(=O)(=O)c2ccc(Cl)cc2)C1.Cl`, for which the IC50 was 3.36 µM in experiment [1], more than 100 µM at Aminopeptidase N and more than 100 µM against Histone deacetylase.

On to `CC(C)[C@H](N)C(=O)NCC(=O)N[C@H]1C[C@@H](C(=O)NO)N(S(=O)(=O)c2ccc(Cl)cc2)C1.Cl`, for which the IC50 in experiment [1] is 1.81 µM; against Aminopeptidase N, 79.6 µM; at Histone deacetylase, more than 100 µM.

Regarding `CC(C)C[C@H](N)C(=O)NCC(=O)N[C@H]1C[C@@H](C(=O)NO)N(S(=O)(=O)c2ccc(Cl)cc2)C1.Cl`, the IC50 with HL-60 is more than 1000 µM; with A549, more than 1000 µM; in experiment [2], 18.4 µM; in experiment [1], 0.27 µM; against Aminopeptidase N, 72.3 µM; against Histone deacetylase, more than 100 µM. In the experiment on SK-OV-3, this compound came in with an IC50 of 196 µM.

On to `CC[C@H](C)[C@H](N)C(=O)NCC(=O)N[C@H]1C[C@@H](C(=O)NO)N(S(=O)(=O)c2ccc(Cl)cc2)C1.Cl`, for which the IC50 was 1.28 µM in experiment [1], 86.4 µM against Aminopeptidase N and more than 100 µM against Histone deacetylase.

As to `Cl.N[C@@H](Cc1ccccc1)C(=O)NCC(=O)N[C@H]1C[C@@H](C(=O)NO)N(S(=O)(=O)c2ccc(Cl)cc2)C1`, the IC50 with HL-60 was more than 1000 µM; in the experiment on A549, more than 1000 µM; in experiment [2] it was 24.7 µM; in experiment [1], 0.43 µM; against Aminopeptidase N, 89.9 µM; on Histone deacetylase, more than 100 µM. In addition, the IC50 with SK-OV-3 was 285 µM.

As for `CSCC[C@H](N)C(=O)NCC(=O)N[C@H]1C[C@@H](C(=O)NO)N(S(=O)(=O)c2ccc(Cl)cc2)C1.Cl`, the IC50 is more than 1000 µM in the experiment with HL-60; more than 1000 µM in the experiment with A549; 26.2 µM in experiment [2]; 0.46 µM in experiment [1]; 95.3 µM on Aminopeptidase N; more than 100 µM against Histone deacetylase. Moreover, the midpoint of inhibition in the experiment with SK-OV-3, the IC50, lay at 322 µM.

Take `COc1ccc(/C=C/C(=O)N2C[C@@H](NC(=O)c3cccnc3)C[C@H]2C(=O)NO)cc1OC`: the IC50 in the experiment with HL-60 is more than 1000 µM; in the experiment on A549, more than 1000 µM; in experiment [2] it was 43.7 µM; in experiment [1], 0.95 µM; against Aminopeptidase N, more than 100 µM; at Histone deacetylase, more than 100 µM. For the same compound, in the experiment on SK-OV-3, half-maximal inhibition (IC50) required 697 µM.

`CC(C)C[C@H](NC(=O)[C@@H](O)[C@H](N)Cc1ccccc1)C(=O)O` [UBENIMEX] returned an IC50 in experiment [1] of more than 100 µM.

The term IC50 denotes the concentration needed to halve the response being measured. High values mean lower potency, low ones higher potency.
